# Key:
# Type in all cases: ADME
# [1] = Compound was evaluated, at a concentration of 10 mM acid, the solubility ratio is obtained by dividing the solubility of sickle hemoglobin (HbS) with the compound (grams per deciliter) by the solubility of the untreated sample (grams per deciliter); conditions: 10000 µM
# Outline: (§1)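 Sodium salt of acid (made with 1 equiv NaHCO3, 0.18 M stock in 0.15 M phosphate pH 7.4) diluted into HbS (~35 g %, 0.15 M phosphate), deoxygenated with dithionite, sealed in EPR tubes; final drug 5–40 mM. Spun alongside deoxy-HbS buffer control and 40 mM phenylalanine control; solubility at 35 °C, g/dL. Ratio = drug/control solubility; % increase relative to initial minus control; SD reported.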
# [2] = Compound was evaluated, at a concentration of 40 mM acid, for its ability to increase the solubility of sickle hemoglobin; conditions: 40000 µM; outline: as §1
# [3] = Compound was evaluated, at a concentration of 5 mM acid, the solubility ratio is obtained by dividing the solubility of sickle hemoglobin (HbS) with the compound (grams per deciliter) by the solubility of the untreated sample (grams per deciliter); conditions: 5000 µM; outline: as §1
# [4] = Compound was evaluated, at a concentration of 10 mM acid, for its ability to increase the solubility of sickle hemoglobin; conditions: 10000 µM; outline: as §1
# [5] = Compound was evaluated, at a concentration of 5 mM acid, for its ability to increase the solubility of sickle hemoglobin; conditions: 5000 µM; outline: as §1
# [6] = Compound was evaluated, at a concentration of 20 mM acid, for its ability to increase the solubility of sickle hemoglobin; conditions: 20000 µM; outline: as §1
# [7] = Compound was evaluated, at a concentration of 20 mM acid, the solubility ratio is obtained by dividing the solubility of sickle hemoglobin (HbS) with the compound (grams per deciliter) by the solubility of the untreated sample (grams per deciliter); conditions: 20000 µM; outline: as §1
# [8] = Compound was evaluated, at a concentration of 40 mM acid, the solubility ratio is obtained by dividing the solubility of sickle hemoglobin (HbS) with the compound (grams per deciliter) by the solubility of the untreated sample (grams per deciliter); conditions: 40000 µM; outline: as §1
# [9] = Compound was evaluated, at a concentration of 40 mM acid, for its ability to increase the solubility of sickle haemoglobin; conditions: 40000 µM; outline: as §1
SMILES,Solubility ratio [1],HbS solubilized [2],Solubility ratio [3],HbS solubilized [4],HbS solubilized [5],HbS solubilized [6],Solubility ratio [7],Solubility ratio [8],HbS solubilized [9]
C=C(CC)C(=O)c1ccc(OCC(=O)O)c(Cl)c1Cl [ETHACRYNIC ACID],1.166,89.4%,1.106,39.5%,25.3%,76.2%,1.317,1.375,
O=C(O)COCc1ccc(Cl)c(Cl)c1,1.166,,1.087,42.6%,22.1%,82.3%,1.321,1.345,88%
O=C(O)COCc1ccc(Br)cc1,1.118,87.7%,1.059,25.8%,13%,51%,1.233,1.398,
